Reference: ChEMBL document CHEMBL1152796, “Azole antimicrobial pharmacophore-based tetrazoles: synthesis and biological evaluation as potential antimicrobial and anticonvulsant agents” (Bioorg Med Chem, 2009)
Values after ≈ are worked out from the molar mass of the structure shown. Active and inactive are the calls of the source. No cut-off for these calls is given here.

Columns and labels:
Micrococcus luteus [1] = assay: Antibacterial activity against Micrococcus luteus ATCC 21881 at 1 mg/mL after 24 hrs by agar diffusion method; format: functional; conditions: ATCC 21881, 24 h, read-out: Diameter of inhibition zone
Procedure, shortened: (§1)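 Agar disc diffusion: 5 mm sterile paper discs soaked in 1 mg/mL test solution in DMSO were placed on agar seeded with the organism, in triplicate, with a DMSO-only control. Bacterial plates were incubated at 37 °C for 24 h and fungal plates for 7 days. Read-out was the average inhibition-zone diameter in mm. Fungi were clinical isolates.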

Pichia kudriavzevii = assay: Antifungal activity against Candida krusei isolate after 72 hrs by twofold serial dilution method; format: functional, organism-based
Mus musculus [2] = assay: Anticonvulsant activity in Wister albino mouse assessed as protection against subcutaneous metrazole-induced seizures at 100 mg/kg, ip administered 30 mins before metrazole challenge measured after 30 mins; format: functional; conditions: route intraperitoneal
Procedure, shortened: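 Wistar albino mice, either sex, 25–30 g, 3 months old, in groups of six. Compounds in DMSO were given ip at 30, 100 or 300 mg/kg; vehicle-only controls. After 30 min, metrazole 100 mg/kg in DMSO was injected sc at the posterior midline. Protection meant absence of any clonic spasm lasting ≥5 s; scored as protected/tested.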

Escherichia coli [3] = assay: Antibacterial activity against Escherichia coli ATCC 25922 at 1 mg/mL after 24 hrs by agar diffusion method; format: functional; conditions: ATCC 25922, 24 h, read-out: Diameter of inhibition zone; procedure, shortened: as §1
Bacillus subtilis [4] = assay: Antibacterial activity against Bacillus subtilis NRRL B-14819 after 24 to 48 hrs by twofold serial dilution method; format: functional
Procedure, shortened: (§2)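 Broth microdilution in Müller–Hinton broth. DMSO stocks at 800 were diluted twofold from 400 down to 6.25. Wells received 10^6 CFU/mL bacterial suspension and were incubated at 36 °C for 24–48 h, with controls. MIC was read per well. Duplicate assays; run only for compounds giving inhibition zones ≥14 mm.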

Escherichia coli [5] = assay: Antibacterial activity against Escherichia coli ATCC 25922 after 24 to 48 hrs by twofold serial dilution method; format: functional; procedure, shortened: as §2
Candida tropicalis = assay: Antifungal activity against Candida tropicalis isolate after 72 hrs by twofold serial dilution method; format: functional, organism-based
Pseudomonas aeruginosa [6] = assay: Antibacterial activity against Pseudomonas aeruginosa ATCC 27853 at 1 mg/mL after 24 hrs by agar diffusion method; format: functional; conditions: ATCC 27853, 24 h, read-out: Diameter of inhibition zone; procedure, shortened: as §1
Staphylococcus aureus [7] = assay: Antibacterial activity against Staphylococcus aureus ATCC 6538 after 24 to 48 hrs by twofold serial dilution method; format: functional; procedure, shortened: as §2
Klebsiella pneumoniae [8] = assay: Antibacterial activity against Klebsiella pneumoniae isolate at 1 mg/mL after 24 hrs by agar diffusion method; format: functional; conditions: read-out: Diameter of inhibition zone; procedure, shortened: as §1
Pseudomonas aeruginosa [9] = assay: Antibacterial activity against Pseudomonas aeruginosa ATCC 27853 after 24 to 48 hrs by twofold serial dilution method; format: functional; procedure, shortened: as §2
Staphylococcus aureus [10] = assay: Antibacterial activity against Staphylococcus aureus ATCC 6538 at 1 mg/mL after 24 hrs by agar diffusion method; format: functional; conditions: ATCC 6538, 24 h, read-out: Diameter of inhibition zone; procedure, shortened: as §1
Micrococcus luteus [11] = assay: Antibacterial activity against Micrococcus luteus ATCC 21881 after 24 to 48 hrs by twofold serial dilution method; format: functional; procedure, shortened: as §2
Mus musculus [12] = assay: Anticonvulsant activity in Wister albino mouse assessed as protection against maximal electroshock-induced seizures at 100 mg/kg, ip administered 30 mins before metrazole challenge measured after 30 mins; format: functional; conditions: route intraperitoneal
Trichophyton rubrum = assay: Antifungal activity against Trichophyton rubrum isolate after 72 hrs by twofold serial dilution method; format: functional, organism-based
Aspergillus fumigatus [13] = assay: Antifungal activity against Aspergillus fumigatus isolate at 1 mg/mL after 7 days by agar diffusion method; format: functional; conditions: 168 h, read-out: Diameter of inhibition zone; procedure, shortened: as §1
Aspergillus niger = assay: Antifungal activity against Aspergillus niger isolate after 72 hrs by twofold serial dilution method; format: functional, organism-based
Candida albicans [14] = assay: Antifungal activity against Candida albicans isolate at 1 mg/mL after 7 days by twofold serial dilution method; format: functional; conditions: 168 h, read-out: Diameter of inhibition zone
Klebsiella pneumoniae [15] = assay: Antibacterial activity against Klebsiella pneumoniae isolate after 24 to 48 hrs by twofold serial dilution method; format: functional; procedure, shortened: as §2
Bacillus subtilis [16] = assay: Antibacterial activity against Bacillus subtilis NRRL B-14819 at 1 mg/mL after 24 hrs by agar diffusion method; format: functional; conditions: read-out: Diameter of inhibition zone; procedure, shortened: as §1
Candida albicans [17] = assay: Antifungal activity against Candida albicans isolate after 72 hrs by twofold serial dilution method; format: functional
Aspergillus fumigatus [18] = assay: Antifungal activity against Aspergillus fumigatus isolate after 72 hrs by twofold serial dilution method; format: functional

SMILES: Sc1nnc(COC(Cn2nnc(-c3ccccc3)n2)c2ccc(Cl)cc2)o1 (stereo not given)
- zone of inhibition at 1000 µg/mL (Micrococcus luteus [1]): ≥ 14 mm
- Activity (Pichia kudriavzevii): inactive
- Activity (Mus musculus [2]): 33%
- zone of inhibition at 1000 µg/mL (Escherichia coli [3]): ≥ 14 mm
- MIC (Bacillus subtilis [4]): 25 µg/mL (≈ 60.3 µM)
- MIC (Escherichia coli [5]): 25 µg/mL (≈ 60.3 µM)
- Activity (Candida tropicalis): inactive
- zone of inhibition at 1000 µg/mL (Pseudomonas aeruginosa [6]): ≥ 14 mm
- MIC (Staphylococcus aureus [7]): 6.25 µg/mL (≈ 15.1 µM)
- zone of inhibition at 1000 µg/mL (Klebsiella pneumoniae [8]): ≥ 14 mm
- MIC (Pseudomonas aeruginosa [9]): 50 µg/mL (≈ 121 µM)
- zone of inhibition at 1000 µg/mL (Staphylococcus aureus [10]): ≥ 14 mm
- MIC (Micrococcus luteus [11]): 50 µg/mL (≈ 121 µM)
- Activity (Mus musculus [12]): 0%
- Activity (Trichophyton rubrum): inactive
- zone of inhibition at 1000 µg/mL (Aspergillus fumigatus [13]): ≥ 14 mm
- Activity (Aspergillus niger): inactive
- zone of inhibition at 1000 µg/mL (Candida albicans [14]): ≥ 14 mm
- MIC (Klebsiella pneumoniae [15]): 100 µg/mL (≈ 241 µM)
- zone of inhibition at 1000 µg/mL (Bacillus subtilis [16]): ≥ 14 mm

SMILES: Sc1nnc(COC(Cn2nnnc2Cc2ccccc2)c2ccc(Cl)cc2)o1 (stereo not given)
- zone of inhibition at 1000 µg/mL (Micrococcus luteus [1]): ≥ 14 mm
- Activity (Pichia kudriavzevii): inactive
- zone of inhibition at 1000 µg/mL (Escherichia coli [3]): ≥ 14 mm
- MIC (Bacillus subtilis [4]): 100 µg/mL (≈ 233 µM)
- MIC (Escherichia coli [5]): ≥ 200 µg/mL
- Activity (Candida tropicalis): inactive
- zone of inhibition at 1000 µg/mL (Pseudomonas aeruginosa [6]): ≥ 14 mm
- MIC (Staphylococcus aureus [7]): 50 µg/mL (≈ 117 µM)
- zone of inhibition at 1000 µg/mL (Klebsiella pneumoniae [8]): ≥ 14 mm
- MIC (Pseudomonas aeruginosa [9]): ≥ 200 µg/mL
- zone of inhibition at 1000 µg/mL (Staphylococcus aureus [10]): ≥ 14 mm
- MIC (Candida albicans [17]): 100 µg/mL (≈ 233 µM)
- MIC (Micrococcus luteus [11]): 100 µg/mL (≈ 233 µM)
- Activity (Trichophyton rubrum): inactive
- zone of inhibition at 1000 µg/mL (Aspergillus fumigatus [13]): ≥ 14 mm
- Activity (Aspergillus niger): inactive
- zone of inhibition at 1000 µg/mL (Candida albicans [14]): ≥ 14 mm
- MIC (Klebsiella pneumoniae [15]): ≥ 200 µg/mL
- zone of inhibition at 1000 µg/mL (Bacillus subtilis [16]): ≥ 14 mm
- MIC (Aspergillus fumigatus [18]): ≥ 200 µg/mL

SMILES: Sc1nnc(COC(Cn2nnnc2Cc2ccccc2)c2ccc(Cl)cc2)n1-c1ccc(Cl)cc1 (stereo not given)
- zone of inhibition at 1000 µg/mL (Micrococcus luteus [1]): ≥ 14 mm
- Activity (Pichia kudriavzevii): inactive
- zone of inhibition at 1000 µg/mL (Escherichia coli [3]): ≥ 14 mm
- MIC (Bacillus subtilis [4]): 50 µg/mL (≈ 92.9 µM)
- MIC (Escherichia coli [5]): 50 µg/mL (≈ 92.9 µM)
- Activity (Candida tropicalis): inactive
- zone of inhibition at 1000 µg/mL (Pseudomonas aeruginosa [6]): ≥ 14 mm
- MIC (Staphylococcus aureus [7]): 25 µg/mL (≈ 46.4 µM)
- zone of inhibition at 1000 µg/mL (Klebsiella pneumoniae [8]): ≥ 14 mm
- MIC (Pseudomonas aeruginosa [9]): ≥ 200 µg/mL
- zone of inhibition at 1000 µg/mL (Staphylococcus aureus [10]): ≥ 14 mm
- MIC (Candida albicans [17]): 25 µg/mL (≈ 46.4 µM)
- MIC (Micrococcus luteus [11]): 100 µg/mL (≈ 186 µM)
- Activity (Trichophyton rubrum): inactive
- zone of inhibition at 1000 µg/mL (Aspergillus fumigatus [13]): ≥ 14 mm
- Activity (Aspergillus niger): inactive
- zone of inhibition at 1000 µg/mL (Candida albicans [14]): ≥ 14 mm
- MIC (Klebsiella pneumoniae [15]): ≥ 200 µg/mL
- zone of inhibition at 1000 µg/mL (Bacillus subtilis [16]): ≥ 14 mm
- MIC (Aspergillus fumigatus [18]): ≥ 200 µg/mL

SMILES: Sc1nnc(COC(Cn2nnc(-c3ccccc3)n2)c2ccc(Cl)cc2)n1-c1ccccc1 (stereo not given)
- zone of inhibition at 1000 µg/mL (Micrococcus luteus [1]): ≥ 14 mm
- Activity (Pichia kudriavzevii): inactive
- Activity (Mus musculus [2]): 33%
- zone of inhibition at 1000 µg/mL (Escherichia coli [3]): ≥ 14 mm
- MIC (Bacillus subtilis [4]): 50 µg/mL (≈ 102 µM)
- MIC (Escherichia coli [5]): 50 µg/mL (≈ 102 µM)
- Activity (Candida tropicalis): inactive
- zone of inhibition at 1000 µg/mL (Pseudomonas aeruginosa [6]): ≥ 14 mm
- MIC (Staphylococcus aureus [7]): 12.5 µg/mL (≈ 25.5 µM)
- zone of inhibition at 1000 µg/mL (Klebsiella pneumoniae [8]): ≥ 14 mm
- MIC (Pseudomonas aeruginosa [9]): 100 µg/mL (≈ 204 µM)
- zone of inhibition at 1000 µg/mL (Staphylococcus aureus [10]): ≥ 14 mm
- MIC (Micrococcus luteus [11]): 50 µg/mL (≈ 102 µM)
- Activity (Mus musculus [12]): 33%
- Activity (Trichophyton rubrum): inactive
- zone of inhibition at 1000 µg/mL (Aspergillus fumigatus [13]): ≥ 14 mm
- Activity (Aspergillus niger): inactive
- zone of inhibition at 1000 µg/mL (Candida albicans [14]): ≥ 14 mm
- MIC (Klebsiella pneumoniae [15]): 50 µg/mL (≈ 102 µM)
- zone of inhibition at 1000 µg/mL (Bacillus subtilis [16]): ≥ 14 mm
